# Assay results: ChEMBL document CHEMBL1123146, “Design, synthesis, and evaluation of omega-iodovinyl- and omega-iodoalkyl-substituted methyl-branched long-chain fatty acids” (J Med Chem, 1985)
# How the values were obtained:
# Rattus norvegicus [1] = test: Distribution of radioactivity was measured in blood tissue of unfasted Fischer 344 rats administered intravenously after 15 minutes (radiolabeled with [125I]-; assay type: ADME, organism-based; details: in vivo, iv, 0.25 h
# In short: (§1)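 Female Fischer 344 rats, 10–12 weeks old (170–200 g), with food and water ad libitum, five per time point. The radioiodinated fatty acid was dissolved in ethanol, added to 6% BSA at ~40 °C (final 10% ethanol), filtered, and injected into a lateral tail vein (0.5 mL) under ether anesthesia. Blood was taken by cardiac puncture; organs were rinsed, blotted, weighed and gamma-counted against injectate standards. Output is % injected dose/g.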
# Rattus norvegicus [2] = test: Distribution of radioactivity was measured in blood tissue of unfasted Fischer 344 rats administered intravenously after 2 minutes (radiolabeled with [125I]-; assay type: ADME, organism-based; details: in vivo, iv; in short: as §1
# Rattus norvegicus [3] = test: Distribution of radioactivity was measured in blood tissue of unfasted Fischer 344 rats administered intravenously after 30 minutes (radiolabeled with [125I]-; assay type: ADME, organism-based; details: in vivo, iv, 0.5 h; in short: as §1
# Rattus norvegicus [4] = test: Distribution of radioactivity was measured in blood tissue of unfasted Fischer 344 rats administered intravenously after 5 minutes (radiolabeled with [125I]-; assay type: ADME, organism-based; details: in vivo, iv; in short: as §1
# Rattus norvegicus [5] = test: Distribution of radioactivity was measured in blood tissue of unfasted Fischer 344 rats administered intravenously after 60 minutes (radiolabeled with [125I]-; assay type: ADME, organism-based; details: in vivo, iv, 1 h; in short: as §1
# Rattus norvegicus [6] = test: Distribution of radioactivity was measured in heart tissue of unfasted Fischer 344 rats administered intravenously after 15 minutes (radiolabeled with [125I]-; assay type: ADME, organism-based; details: in vivo, iv, 0.25 h; in short: as §1
# Rattus norvegicus [7] = test: Distribution of radioactivity was measured in heart tissue of unfasted Fischer 344 rats administered intravenously after 2 minutes (radiolabeled with [125I]-; assay type: ADME, organism-based; details: in vivo, iv; in short: as §1
# Rattus norvegicus [8] = test: Distribution of radioactivity was measured in heart tissue of unfasted Fischer 344 rats administered intravenously after 30 minutes (radiolabeled with [125I]-; assay type: ADME, organism-based; details: in vivo, iv, 0.5 h; in short: as §1
# Rattus norvegicus [9] = test: Distribution of radioactivity was measured in heart tissue of unfasted Fischer 344 rats administered intravenously after 60 minutes (radiolabeled with [125I]-; assay type: ADME, organism-based; details: in vivo, iv, 1 h; in short: as §1
# Rattus norvegicus [10] = test: Distribution of radioactivity was measured in kidney tissue of unfasted Fischer 344 rats administered intravenously after 15 minutes (radiolabeled with [125I]-; assay type: ADME, organism-based; details: in vivo, iv, 0.25 h; in short: as §1
# Rattus norvegicus [11] = test: Distribution of radioactivity was measured in thyroid tissue of unfasted Fischer 344 rats administered intravenously after 15 minutes (radiolabeled with [125I]-; assay type: ADME, organism-based, Thyroid gland; details: in vivo, iv, 0.25 h; in short: as §1
# Rattus norvegicus [12] = test: Distribution of radioactivity was measured in thyroid tissue of unfasted Fischer 344 rats administered intravenously after 2 minutes (radiolabeled with [125I]-; assay type: ADME, organism-based, Thyroid gland; details: in vivo, iv; in short: as §1
# Rattus norvegicus [13] = test: Distribution of radioactivity was measured in thyroid tissue of unfasted Fischer 344 rats administered intravenously after 30 minutes (radiolabeled with [125I]-; assay type: ADME, organism-based, Thyroid gland; details: in vivo, iv, 0.5 h; in short: as §1
# Rattus norvegicus [14] = test: Distribution of radioactivity was measured in thyroid tissue of unfasted Fischer 344 rats administered intravenously after 5 minutes (radiolabeled with [125I]-; assay type: ADME, organism-based, Thyroid gland; details: in vivo, iv; in short: as §1
# Rattus norvegicus [15] = test: Distribution of radioactivity was measured in thyroid tissue of unfasted Fischer 344 rats administered intravenously after 60 minutes (radiolabeled with [125I]-; assay type: ADME, organism-based, Thyroid gland; details: in vivo, iv, 1 h
# In short: (§2)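 Female Fischer 344 rats (10-12 weeks, 170-200 g), fed ad libitum before and during the experiment, five per time point. The radioiodinated fatty acid was dissolved in 0.5 mL absolute ethanol, added dropwise to stirred 6% BSA at ~40 °C (final ethanol 10%), filtered at 0.22 µm, and injected in 0.5 mL into a lateral tail vein under ether anesthesia.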
# Rattus norvegicus [16] = test: Mean heart/blood tissue of unfasted Fischer 344 rats administered intravenous after 2 minutes (radiolabeled with [125I]-; assay type: ADME, organism-based; details: in vivo; in short: as §2
# Rattus norvegicus [17] = test: Mean heart/blood tissue of unfasted Fischer 344 rats administered intravenous after 30 minutes (radiolabeled with [125I]-; assay type: ADME, organism-based; details: in vivo, 0.5 h; in short: as §2
# Rattus norvegicus [18] = test: Mean heart/blood tissue of unfasted Fischer 344 rats administered intravenous after 5 minutes (radiolabeled with [125I]-; assay type: ADME, organism-based; details: in vivo; in short: as §2
# Rattus norvegicus [19] = test: Mean heart/blood tissue of unfasted Fischer 344 rats administered intravenous after 60 minutes (radiolabeled with [125I]-; assay type: ADME, organism-based; details: other tissue, 1 h; in short: as §2
# Rattus norvegicus [20] = test: Distribution of radioactivity was measured in kidney tissue of unfasted Fischer 344 rats administered intravenously after 2 minutes (radiolabeled with [125I]-; assay type: ADME, organism-based; details: in vivo, iv; in short: as §1
# Rattus norvegicus [21] = test: Distribution of radioactivity was measured in kidney tissue of unfasted Fischer 344 rats administered intravenously after 30 minutes (radiolabeled with [125I]-; assay type: ADME, organism-based; details: in vivo, iv, 0.5 h; in short: as §1
# Rattus norvegicus [22] = test: Distribution of radioactivity was measured in kidney tissue of unfasted Fischer 344 rats administered intravenously after 5 minutes (radiolabeled with [125I]-; assay type: ADME, organism-based; details: in vivo, iv; in short: as §1
# Rattus norvegicus [23] = test: Distribution of radioactivity was measured in kidney tissue of unfasted Fischer 344 rats administered intravenously after 60 minutes (radiolabeled with [125I]-; assay type: ADME, organism-based; details: in vivo, iv, 1 h; in short: as §1
# Rattus norvegicus [24] = test: Distribution of radioactivity was measured in liver tissue of unfasted Fischer 344 rats administered intravenously after 15 minutes (radiolabeled with [125I]-; assay type: ADME, organism-based; details: in vivo, iv, 0.25 h; in short: as §1
# Rattus norvegicus [25] = test: Distribution of radioactivity was measured in liver tissue of unfasted Fischer 344 rats administered intravenously after 2 minutes (radiolabeled with [125I]-; assay type: ADME, organism-based; details: in vivo, iv; in short: as §1
# Rattus norvegicus [26] = test: Distribution of radioactivity was measured in liver tissue of unfasted Fischer 344 rats administered intravenously after 30 minutes (radiolabeled with [125I]-; assay type: ADME, organism-based; details: in vivo, iv, 0.5 h; in short: as §1
# Rattus norvegicus [27] = test: Distribution of radioactivity was measured in liver tissue of unfasted Fischer 344 rats administered intravenously after 5 minutes (radiolabeled with [125I]-; assay type: ADME, organism-based; details: in vivo, iv; in short: as §1
# Rattus norvegicus [28] = test: Distribution of radioactivity was measured in liver tissue of unfasted Fischer 344 rats administered intravenously after 60 minutes (radiolabeled with [125I]-; assay type: ADME, organism-based; details: in vivo, iv, 1 h; in short: as §1
# Rattus norvegicus [29] = test: Distribution of radioactivity was measured in lung tissue of unfasted Fischer 344 rats administered intravenously after 15 minutes (radiolabeled with [125I]-; assay type: ADME, organism-based; details: in vivo, iv, 0.25 h; in short: as §1
# Rattus norvegicus [30] = test: Distribution of radioactivity was measured in lung tissue of unfasted Fischer 344 rats administered intravenously after 2 minutes (radiolabeled with [125I]-; assay type: ADME, organism-based; details: in vivo, iv; in short: as §1
# Rattus norvegicus [31] = test: Distribution of radioactivity was measured in lung tissue of unfasted Fischer 344 rats administered intravenously after 30 minutes (radiolabeled with [125I]-; assay type: ADME, organism-based; details: in vivo, iv, 0.5 h; in short: as §1
# Rattus norvegicus [32] = test: Distribution of radioactivity was measured in lung tissue of unfasted Fischer 344 rats administered intravenously after 5 minutes (radiolabeled with [125I]-; assay type: ADME, organism-based; details: in vivo, iv; in short: as §1
# Rattus norvegicus [33] = test: Distribution of radioactivity was measured in lung tissue of unfasted Fischer 344 rats administered intravenously after 60 minutes (radiolabeled with [125I]-; assay type: ADME, organism-based; details: in vivo, iv, 1 h; in short: as §1
# Rattus norvegicus [34] = species: Rattus norvegicus; test: Specific activity was determined with radioiodinated iodine-125; assay type: functional
# Rattus norvegicus [35] = test: Distribution of radioactivity was measured in heart tissue of unfasted Fischer 344 rats administered intravenously after 5 minutes (radiolabeled with [125I]-; assay type: ADME, organism-based; details: in vivo, iv; in short: as §1
# Rattus norvegicus [36] = test: Mean heart/blood tissue of unfasted Fischer 344 rats administered intravenous after 15 minutes (radiolabeled with [125I]-; assay type: ADME, organism-based; details: in vivo, 0.25 h; in short: as §2
# Rattus norvegicus [37] = species: Rattus norvegicus; test: Specific activity was determined with radioiodinated iodine-123; assay type: functional
SMILES,Distribution (Rattus norvegicus [1]),Distribution (Rattus norvegicus [2]),Distribution (Rattus norvegicus [3]),Distribution (Rattus norvegicus [4]),Distribution (Rattus norvegicus [5]),Distribution (Rattus norvegicus [6]),Distribution (Rattus norvegicus [7]),Distribution (Rattus norvegicus [8]),Distribution (Rattus norvegicus [9]),Distribution (Rattus norvegicus [10]),Distribution (Rattus norvegicus [11]),Distribution (Rattus norvegicus [12]),Distribution (Rattus norvegicus [13]),Distribution (Rattus norvegicus [14]),Distribution (Rattus norvegicus [15]),Distribution (Rattus norvegicus [16]),Distribution (Rattus norvegicus [17]),Distribution (Rattus norvegicus [18]),Distribution (Rattus norvegicus [19]),Distribution (Rattus norvegicus [20]),also measured
O=C(O)CCCCCCCCCCCCCCCC/C=C/I,0.35%,0.45%,0.51%,0.3%,0.31%,3%,4.44%,3.79%,3.4%,0.73%,15.7%,7.91%,21.9%,8.73%,43.5%,9.9%,7.4%,12.4%,10.9%,0.85%,Distribution (Rattus norvegicus [21]): 0.76%; Distribution (Rattus norvegicus [22]): 0.82%; Distribution (Rattus norvegicus [23]): 0.67%; Distribution (Rattus norvegicus [24]): 5.88%; Distribution (Rattus norvegicus [25]): 6.91%; Distribution (Rattus norvegicus [26]): 5.72%; Distribution (Rattus norvegicus [27]): 6.45%; Distribution (Rattus norvegicus [28]): 3.79%; Distribution (Rattus norvegicus [29]): 0.92%; Distribution (Rattus norvegicus [30]): 1.16%; Distribution (Rattus norvegicus [31]): 1%; Distribution (Rattus norvegicus [32]): 0.97%; Distribution (Rattus norvegicus [33]): 0.86%; Specific activity (Rattus norvegicus [34]): 1.77 Ci mM-1; Distribution (Rattus norvegicus [35]): 3.72%; Distribution (Rattus norvegicus [36]): 8.6%; Specific activity (Rattus norvegicus [37]): 2.21 Ci mM-1
CC(CCCCCCCCCCCCCC/C=C/I)CC(=O)O (centres undefined),0.41%,1.05%,0.59%,0.67%,0.37%,3.47%,3.93%,4.12%,3.08%,0.66%,16.9%,7.21%,29.4%,9.49%,65.4%,3.7%,6.9%,5.6%,8.3%,0.95%,Distribution (Rattus norvegicus [21]): 0.71%; Distribution (Rattus norvegicus [22]): 0.92%; Distribution (Rattus norvegicus [23]): 0.67%; Distribution (Rattus norvegicus [24]): 8.44%; Distribution (Rattus norvegicus [25]): 8.32%; Distribution (Rattus norvegicus [26]): 5.97%; Distribution (Rattus norvegicus [27]): 7.81%; Distribution (Rattus norvegicus [28]): 4.73%; Distribution (Rattus norvegicus [29]): 0.83%; Distribution (Rattus norvegicus [30]): 1.42%; Distribution (Rattus norvegicus [31]): 0.89%; Distribution (Rattus norvegicus [32]): 1.18%; Distribution (Rattus norvegicus [33]): 0.73%; Specific activity (Rattus norvegicus [34]): 7.08 Ci mM-1; Distribution (Rattus norvegicus [35]): 3.74%; Distribution (Rattus norvegicus [36]): 7.4%; Specific activity (Rattus norvegicus [37]): 4.98 Ci mM-1
